A word on the Kd: it is the concentration at which binding is half-saturated. Read a high Kd as weaker binding. For orientation: IC50 means the point on the concentration scale where inhibition reaches its midpoint. Lower therefore signals greater potency in that assay.

Bridge positions count the residues as written; N and C are the ends. Peptide text beside a SMILES is read from it.

The text below walks through data of ChEMBL document CHEMBL1150419, “Structure-activity relationships of a peptide inhibitor of the human FcRn:human IgG interaction” (Bioorg Med Chem, 2008).

In series [1] the target is T1, IgG receptor FcRn large subunit p51 (Homo sapiens, UniProt P55899). Description: Binding affinity to human FcRn at pH 6 by surface plasmon resonance assay. The procedure, abridged: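 Soluble human FcRn coupled to the dextran surface of a CM5 chip; peptide dilutions flowed over the chip. The equilibrium response at each dilution was plotted against concentration and fitted to a steady-state affinity model to give Kd.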
(In general: In SPR one partner is held on a chip, and binding of the other changes the refractive index at the surface.)

In series [2] the target is T1, IgG receptor FcRn large subunit p51. Description: Binding affinity to human FcRn at pH 7.4 by surface plasmon resonance assay. The procedure, abridged:
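Soluble human FcRn coupled to the dextran surface of a CM5 chip; peptide dilutions flowed over the chip. Equilibrium response at each dilution plotted against concentration, and Kd fitted with a steady-state affinity model.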

Series [3] has the same target. Description: Inhibition of human IgG binding to soluble human FcRn by ELISA. The procedure, abridged: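 Biotinylated soluble human FcRn immobilized on neutravidin plates, incubated with hIgG (3 nM, constant) and peptide at varying concentrations for 2 h at 37 °C. After washing, bound hIgG detected with peroxidase-conjugated hIgG-specific Fab fragments.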
For orientation: ELISA stands for enzyme-linked immunosorbent assay.

Series [4] can be described thus: Stability in presence of subtilisin assessed as intact peptide after 18 hrs. The note with it: subtilisin (protease solution); read-out: Stability. Type of series: ADME. The procedure, abridged: (§1)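 Peptide dissolved in PBS at 0.3 mg/mL and treated with a 470-fold molar excess of Subtilisin Carlsberg. The fraction of intact peptide remaining was recorded.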
Series [5] in a line: Stability in presence of subtilisin assessed as intact peptide after 1 hr. Type of series: ADME. The note with it: subtilisin (protease solution); read-out: Stability. The procedure, abridged: as §1

T1 sequence (P55899 whole entry): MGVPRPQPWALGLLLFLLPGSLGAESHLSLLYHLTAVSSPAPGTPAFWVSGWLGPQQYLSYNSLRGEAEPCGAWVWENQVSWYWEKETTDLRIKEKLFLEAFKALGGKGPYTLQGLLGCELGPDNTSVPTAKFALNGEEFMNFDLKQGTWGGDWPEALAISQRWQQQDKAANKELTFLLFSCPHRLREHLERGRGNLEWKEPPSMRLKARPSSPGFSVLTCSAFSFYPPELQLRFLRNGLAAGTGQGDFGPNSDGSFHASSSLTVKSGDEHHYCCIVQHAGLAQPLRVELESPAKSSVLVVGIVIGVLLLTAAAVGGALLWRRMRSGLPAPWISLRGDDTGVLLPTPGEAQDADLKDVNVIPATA

With `CC(C)C[C@@H](C(=O)N[C@@H](Cc1ccc(O)cc1)C(=O)N1CCC[C@H]1C(=O)N[C@@H](CS)C(=O)O)N(C)C(=O)CN(C)C(=O)CNC(=O)[C@H](Cc1ccccc1)NC(=O)[C@H](CCCCN)NC(=O)CNC(=O)[C@@H](NC(=O)[C@@H](NC(=O)[C@H](Cc1ccccc1)NC(=O)[C@@H](N)CCCN=C(N)N)C(C)(C)S)[C@@H](C)O`, the Kd in series [1] was 1.3 µM; in series [2], 1.1 µM. This compound also displayed an IC50 in series [3] of 40 µM.

As to `CC(C)C[C@@H](C(=O)N[C@@H](Cc1ccc(O)cc1)C(=O)N1CCC[C@H]1C(=O)N[C@@H](CS)C(=O)O)N(C)C(=O)CN(C)C(=O)CNC(=O)[C@H](Cc1ccccc1)NC(=O)[C@H](CCCNC(=N)N)NC(=O)CNC(=O)[C@@H](NC(=O)[C@@H](NC(=O)[C@H](Cc1ccccc1)NC(=O)[C@@H](N)CCCNC(=N)N)C(C)(C)S)[C@@H](C)O`, the dissociation constant Kd in series [1] and in series [2] was 0.5 µM in each case. The same compound had an IC50 in series [3] of 5.5 µM.

In the case of `CC(C)C[C@@H](C(=O)N[C@@H](Cc1ccc(O)cc1)C(=O)N1CCC[C@H]1C(=O)N[C@@H](CS)C(=O)O)N(C)C(=O)CNC(=O)[C@@H](C)NC(=O)[C@H](Cc1ccccc1)NC(=O)[C@H](Cc1cnc[nH]1)NC(=O)CNC(=O)[C@@H](C)N(C)C(=O)[C@@H](NC(=O)[C@H](Cc1ccccc1)NC(=O)[C@@H](N)CCCNC(=N)N)C(C)(C)S`, in series [4], the remaining at 18 h was 95%. The remaining at 1 h in series [5] is 100%. The IC50 in series [3] is 8 µM.

Consider `C[C@@H](O)[C@H](NC(=O)[C@@H](NC(=O)[C@H](Cc1ccccc1)NC(=O)[C@H](CCCN=C(N)N)NC(=O)[C@@H](N)CCC(N)=O)C(C)(C)S)C(=O)NCC(=O)N[C@@H](Cc1cnc[nH]1)C(=O)N[C@@H](Cc1ccccc1)C(=O)N[C@H](Cc1ccccc1)C(=O)NCC(=O)N1CCC[C@H]1C(=O)N[C@@H](Cc1ccc(O)cc1)C(=O)N1CCC[C@H]1C(=O)N[C@@H](CS)C(=O)N[C@@H](CC(N)=O)C(=O)NCC(=O)N1CCC[C@H]1C(=O)O`, for which the remaining at 18 h in series [4] is 0%. Besides, the Kd in series [1] came to 18.3 µM. For the same compound, in series [5], the remaining at 1 h is 5%. In series [3], the IC50 amounted to 39 µM.

Regarding `CC[C@H](C)[C@@H]1NC(=O)CNC(=O)[C@H](CC(=O)O)NC(=O)[C@H]([C@@H](C)CC)NC(=O)[C@H](Cc2cnc[nH]2)NC(=O)CNC(=O)[C@H](CCC(=O)O)NC(=O)[C@H]([C@@H](C)CC)NC(=O)[C@@H](NC(=O)[C@H](Cc2ccc(O)cc2)NC(=O)[C@H](CO)NC(=O)[C@@H]2CCCN2)CSSC[C@@H](C(=O)N[C@@H](Cc2ccccc2)C(=O)N[C@@H](CC(N)=O)C(=O)N[C@@H](C)C(=O)O)NC(=O)[C@H](Cc2ccc(O)cc2)NC1=O` (H-PSYCIEGHIDGIYCFNA-OH; disulfide 4-14), the Kd in series [1] was 8.8 µM; in series [2], 76 µM. Further, the IC50 in series [3] was found to be 49 µM.

With `CC(C)C[C@@H](C(=O)N[C@@H](Cc1ccc(O)cc1)C(=O)N1CCC[C@H]1C(=O)N[C@@H](CS)C(=O)O)N(C)C(=O)CN(C)C(=O)CNC(=O)[C@H](Cc1ccccc1)NC(=O)[C@H](CC1CCNCC1)NC(=O)CNC(=O)[C@@H](NC(=O)[C@@H](NC(=O)[C@H](Cc1ccccc1)NC(=O)[C@@H](N)CCCNC(=N)N)C(C)(C)S)[C@@H](C)O`, the Kd in series [1] is 5.2 µM; in series [2], 6.4 µM. Moreover, in series [3], the IC50 stood at 85 µM.

Consider `CC(C)C[C@@H](C(=O)N[C@@H](Cc1ccc(O)cc1)C(=O)N1CCC[C@H]1C(=O)N[C@@H](CS)C(=O)O)N(C)C(=O)CN(C)C(=O)CNC(=O)[C@H](Cc1ccccc1)NC(=O)[C@H](Cc1ccncc1)NC(=O)CNC(=O)[C@@H](NC(=O)[C@@H](NC(=O)[C@H](Cc1ccccc1)NC(=O)[C@@H](N)CCCNC(=N)N)C(C)(C)S)[C@@H](C)O`, for which the figures for the Kd in series [1] and in series [2] were 0.067 µM and 0.28 µM, respectively. In series [3], this compound came in with an IC50 of 1.3 µM.

Regarding `CC[C@H](C)[C@H](NC(=O)[C@@H](NC(=O)[C@@H](N)CCCCN)[C@@H](C)CC)C(=O)N[C@H]1CSSC[C@@H](C(=O)N[C@@H](CCC(N)=O)C(=O)NCC(=O)N[C@@H](CCCCN)C(=O)O)NC(=O)[C@H](Cc2ccc(O)cc2)NC(=O)[C@H](CCSC)NC(=O)CNC(=O)CNC(=O)[C@H](Cc2ccccc2)NC(=O)[C@H](Cc2cnc[nH]2)NC(=O)CNC(=O)[C@@H]2CCCN2C(=O)[C@H](CO)NC1=O` (H-KIICSPGHFGGMYCQGK-OH; disulfide 4-14), the figures for the Kd in series [1] and in series [2] were 22 µM and 78 µM, respectively. Besides, the IC50 in series [3] worked out at 64 µM.

With `CC(C)C[C@@H](C(=O)N[C@@H](Cc1ccc(O)cc1)C(=O)N1CCC[C@H]1C(=O)N[C@@H](CS)C(=O)O)N(C)C(=O)CN(C)C(=O)CNC(=O)[C@H](Cc1ccccc1)NC(=O)[C@H](Cc1ccc(N=C(N)N)cc1)NC(=O)CNC(=O)[C@@H](NC(=O)[C@@H](NC(=O)[C@H](Cc1ccccc1)NC(=O)[C@@H](N)CCCN=C(N)N)C(C)(C)S)[C@@H](C)O`, the dissociation constant (Kd) in series [1] stood at 0.074 µM; in series [2], 0.073 µM.

The compound `CC(C)C[C@@H](C(=O)N[C@@H](Cc1ccc(O)cc1)C(=O)N1CCC[C@H]1C(=O)N[C@@H](CS)C(=O)O)N(C)C(=O)CN(C)C(=O)CNC(=O)[C@H](Cc1ccccc1)NC(=O)[C@H](Cc1ccc(N)cc1)NC(=O)CNC(=O)[C@@H](NC(=O)[C@@H](NC(=O)[C@H](Cc1ccccc1)NC(=O)[C@@H](N)CCCNC(=N)N)C(C)(C)S)[C@@H](C)O` registered a Kd in series [2] of 1.1 µM. The compound also yielded an IC50 in series [3] of 4.6 µM.

In the case of `CC(C)C[C@@H](C(=O)N[C@@H](Cc1ccc(O)cc1)C(=O)N1CCC[C@H]1C(=O)N[C@@H](CS)C(=O)O)N(C)C(=O)CN(C)C(=O)CNC(=O)[C@H](Cc1ccccc1)NC(=O)[C@H](Cc1ccsc1)NC(=O)CNC(=O)[C@@H](NC(=O)[C@@H](NC(=O)[C@H](Cc1ccccc1)NC(=O)[C@@H](N)CCCN=C(N)N)C(C)(C)S)[C@@H](C)O`, the Kd was 2 µM in series [1] and 3 µM in series [2]. The compound also showed an IC50 in series [3] of 45 µM.

For `CC[C@H](C)[C@@H]1NC(=O)CNC(=O)CNC(=O)[C@H](Cc2ccccc2)NC(=O)[C@H](Cc2cnc[nH]2)NC(=O)CNC(=O)[C@H]([C@@H](C)O)NC(=O)[C@H](C(C)C)NC(=O)[C@@H](NC(=O)CNC(=O)CNC(=O)CN)CSSC[C@@H](C(=O)N[C@@H](CC(N)=O)C(=O)N[C@@H](Cc2ccc(O)cc2)C(=O)N[C@@H](CCC(N)=O)C(=O)O)NC(=O)[C@H](Cc2ccc(O)cc2)NC1=O` (H-GGGCVTGHFGGIYCNYQ-OH; disulfide 4-14), the Kd in series [1] stood at 5.2 µM; in series [2], 35 µM. The compound also showed an IC50 in series [3] of 33 µM.

Take `CC(C)C[C@@H](C(=O)N[C@@H](Cc1ccc(O)cc1)C(=O)N1CCC[C@H]1C(=O)N[C@@H](CS)C(=O)O)N(C)C(=O)CN(C)C(=O)CNC(=O)[C@H](Cc1ccccc1)NC(=O)[C@H](CCCN)NC(=O)CNC(=O)[C@@H](NC(=O)[C@@H](NC(=O)[C@H](Cc1ccccc1)NC(=O)[C@@H](N)CCCNC(=N)N)C(C)(C)S)[C@@H](C)O`: the results for the Kd in series [1] and in series [2] were 1.3 µM and 1.2 µM, respectively. The same compound returned a concentration for half-maximal inhibition (IC50) in series [3] of 12 µM.

Consider `CC(C)C[C@@H](C(=O)N[C@@H](Cc1ccc(O)cc1)C(=O)N1CCC[C@H]1C(=O)N[C@@H](CS)C(=O)O)N(C)C(=O)CN(C)C(=O)CNC(=O)[C@H](Cc1ccccc1)NC(=O)[C@H](Cc1cccnc1)NC(=O)CNC(=O)[C@@H](NC(=O)[C@@H](NC(=O)[C@H](Cc1ccccc1)NC(=O)[C@@H](N)CCCNC(=N)N)C(C)(C)S)[C@@H](C)O`, for which the Kd was found to be 0.064 µM in series [1] and 0.26 µM in series [2].

Consider `CC(C)C[C@@H]1NC(=O)CNC(=O)CNC(=O)[C@H](Cc2ccccc2)NC(=O)[C@H](Cc2cnc[nH]2)NC(=O)CNC(=O)[C@H]([C@@H](C)O)NC(=O)[C@@H](NC(=O)[C@H](Cc2ccccc2)NC(=O)[C@H](CCCN=C(N)N)NC(=O)[C@@H](N)CCC(N)=O)CSSC[C@@H](C(=O)N[C@@H](CC(N)=O)C(=O)NCC(=O)N2CCC[C@H]2C(=O)O)NC(=O)[C@@H]2CCCN2C(=O)[C@H](Cc2ccc(O)cc2)NC1=O`, for which the Kd in series [1] was found to be 5.7 µM; in series [2], 45 µM. For the same compound, the IC50 in series [3] stood at 36 µM.

Turning to `CC(C)C[C@H](NC(=O)CN1CCCC[C@@H](NC(=O)[C@H](Cc2ccccc2)NC(=O)[C@H](Cc2cnc[nH]2)NC(=O)CNC(=O)[C@@H](NC(=O)[C@H](NC(=O)[C@H](Cc2ccccc2)NC(=O)[C@@H](N)CCCNC(=N)N)C(C)(C)S)[C@@H](C)O)C1=O)C(=O)N[C@@H](Cc1ccc(O)cc1)C(=O)N1CCC[C@H]1C(=O)N[C@@H](CS)C(=O)O`, the Kd in series [1] is 0.103 µM. Further, in series [3], the IC50 was found to be 0.64 µM.

The compound `C[C@H](NC(=O)CNC(=O)CNC(=O)[C@H](Cc1ccccc1)NC(=O)[C@H](Cc1cnc[nH]1)NC(=O)CNC(=O)[C@@H](NC(=O)[C@H](CS)NC(=O)[C@H](Cc1ccccc1)NC(=O)[C@H](CCCN=C(N)N)NC(=O)[C@@H](N)CCC(N)=O)[C@@H](C)O)C(=O)N[C@@H](Cc1ccc(O)cc1)C(=O)N1CCC[C@H]1C(=O)N[C@@H](CS)C(=O)N[C@@H](CC(N)=O)C(=O)NCC(=O)N1CCC[C@H]1C(=O)O` (H-QRFCTGHFGGAYPCNGP-OH) came in with a Kd in series [1] of 26 µM. This compound returned an IC50 in series [3] of 107 µM.

For the compound `CC(C)C[C@H](NC(=O)[C@H]1CCCN1C(=O)[C@@H](Cc1ccccc1)NC(=O)[C@H](Cc1ccccc1)NC(=O)[C@H](Cc1cnc[nH]1)NC(=O)CNC(=O)[C@@H](NC(=O)[C@@H](NC(=O)[C@H](Cc1ccccc1)NC(=O)[C@H](CCCN=C(N)N)NC(=O)[C@@H](N)CCC(N)=O)C(C)(C)S)[C@@H](C)O)C(=O)N[C@@H](Cc1ccc(O)cc1)C(=O)N1CCC[C@H]1C(=O)N[C@@H](CS)C(=O)N[C@@H](CC(N)=O)C(=O)NCC(=O)N1CCC[C@H]1C(=O)O`, the Kd in series [1] is 0.72 µM. In series [3], this compound gave an IC50 of 5.9 µM.
